From ChEMBL document CHEMBL3351380, “Antioxidant and antimicrobial studies on fused-ring pyrazolones and isoxazolones” (Bioorg Med Chem, 2014) come the findings set out here.

Structures are written as SMILES. ≈ marks a conversion by molar mass, not a printed value. Calls of active or inactive are those of the source. A value given as a limit tells only on which side of the number the result lay.

Data set [1] is described as follows: Antioxidant activity assessed as DPPH radical scavenging activity after 3 hrs by spectrophotometry. Format: physicochemical. Summed up: (§1)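 DPPH (0.51 mM in methanol) was mixed 1:1 by volume with the compound at several concentrations (100, 50, 25 … µg/mL range). Absorbance was read against a control, and % inhibition = (A0−As)/A0 ×100. Readings were taken at 30 min and 3 h, with ascorbic acid as the reference. Triplicate measurements.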

The nature of data set [2]: Metal chelating activity of the compound assessed as formation of iron complex after 20 mins by spectrophotometry. The class given is physicochemical. In a few lines: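 Fe2+ chelation was measured by disruption of the o-phenanthroline–Fe2+ complex. O-phenanthroline (0.05% in methanol) and FeCl2 (0.1%) were mixed with the sample at various concentrations and held at room temperature for 20 min, then read at 510 nm. EDTA was the standard chelator. % chelation = (Acontrol−Asample)/Acontrol ×100, and IC50 came from plots of % chelation versus concentration. Triplicates.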

For data set [3], the system named is Candida albicans. As to the kind of experiment: Antifungal activity against Candida albicans by agar well diffusion method. Format: functional.
The subject of data set [4] is Pseudomonas aeruginosa. The data set can be described thus: Antimicrobial activity against Pseudomonas aeruginosa NCIMB 8295 by agar well diffusion method. Format: functional.
Data set [5] deals with Bacillus subtilis. The data set can be described thus: Antimicrobial activity against Bacillus subtilis NCIB 3610 by agar well diffusion method. Conditions: subsp. subtilis str. NCIB 3610. Format: functional.
For data set [6], the system named is Escherichia coli. The data set can be described thus: Antimicrobial activity against Escherichia coli ATCC 8739 assessed as zone of inhibition at 100 ug/ml by agar well diffusion method. Format: functional. In a few lines:
(§2)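 For the agar well diffusion screen, samples at 100 µg/mL were made from a stock of 10 mg in 1 mL EtOH diluted 1:1 (v/v) with Mueller-Hinton medium. The zone of inhibition was scored as 5–10 mm poor, 10–15 moderate, 15–20 good and 20–25 very good. Gentamycin and nystatin were the reference drugs. Strains were confirmed at the University of Botswana microbiology laboratory.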
On the technique in general: Agar diffusion results depend on both activity and mobility in agar.

For data set [7], the system named is Bacillus subtilis. The data set can be described thus: Antimicrobial activity against Bacillus subtilis NCIB 3610 assessed as zone of inhibition at 100 ug/ml by agar well diffusion method. Format: functional. The note with it: for zone of inhibition at 100 µg/mL: subsp. subtilis str. NCIB 3610, read-out: IZ; for Activity: subsp. subtilis str. NCIB 3610. In a few lines: as §2

A short description of data set [8]: Antioxidant activity assessed as DPPH radical scavenging activity after 30 mins by spectrophotometry. Format: physicochemical. In a few lines:
as §1

For data set [9], the system named is Staphylococcus aureus. As to the kind of experiment: Antimicrobial activity against Staphylococcus aureus ATCC 25923 by agar well diffusion method. The class given is functional.
For data set [10], the system named is Escherichia coli. The data set can be described thus: Antimicrobial activity against Escherichia coli ATCC 8739 by agar well diffusion method. The class given is functional.
Data set [11] deals with Candida albicans. The data set can be described thus: Antifungal activity against Candida albicans assessed as zone of inhibition at 100 ug/ml by agar well diffusion method. The class given is functional. The note with it: for zone of inhibition at 100 µg/mL: read-out: IZ. In a few lines:
as §2

The test system of data set [12] is Staphylococcus aureus. As to the kind of experiment: Antimicrobial activity against Staphylococcus aureus ATCC 25923 assessed as zone of inhibition at 100 ug/ml by agar well diffusion method. Format: functional. Conditions: for zone of inhibition at 100 µg/mL: read-out: IZ. Summed up:
as §2

Data set [13] concerns Pseudomonas aeruginosa. The data set can be described thus: Antimicrobial activity against Pseudomonas aeruginosa NCIMB 8295 assessed as zone of inhibition at 100 ug/ml by agar well diffusion method. Format: functional. In a few lines: as §2
Data set [14] is described as follows: Antioxidant activity assessed as DPPH radical scavenging activity at 10 ug/ml after 3 hrs by spectrophotometry. Format: physicochemical.

As for `O=C1ON=C2C=C(c3cccs3)CC(c3cccc([N+](=O)[O-])c3)C12` (stereo not given), the IC50 (in general, the point on the concentration scale where inhibition reaches its midpoint) in data set [1] amounted to 197.78 µg/mL (≈ 581 µM); in [2] it was 675.67 µg/mL (≈ 1990 µM); in [8], 309.29 µg/mL (≈ 909 µM). The MIC (in general, the smallest concentration in the dilution series that meets the test's criterion for growth inhibition) with Candida albicans [3] was 1.25 µg/mL (≈ 3.67 µM); in the data set on Pseudomonas aeruginosa [4] it was 2.5 µg/mL (≈ 7.35 µM); with Bacillus subtilis [5] it was 1.25 µg/mL (≈ 3.67 µM); in the data set with Staphylococcus aureus [9], 2.5 µg/mL (≈ 7.35 µM); in the data set on Escherichia coli [10], 2.5 µg/mL (≈ 7.35 µM). Moreover, the zone of inhibition at 100 µg/mL in the data set on Escherichia coli [6] (read-out: IZ) stood at 13 mm; in the data set on Bacillus subtilis [7], 14 mm; in the data set with Candida albicans [11], 15 mm; with Staphylococcus aureus [12], 12 mm; in the data set on Pseudomonas aeruginosa [13] (read-out: IZ) it was 11 mm.

For the compound `O=C1NN=C2C=C(c3ccc(Br)cc3)CC(c3cccc([N+](=O)[O-])c3)C12` (stereo not given), the IC50 in [1] was 77.89 µg/mL (≈ 189 µM); in data set [2], 106.36 µg/mL (≈ 258 µM); in [8] it was 103.6 µg/mL (≈ 251 µM). The MIC against Candida albicans [3], against Bacillus subtilis [5] and with Staphylococcus aureus [9] was 2.5 µg/mL (≈ 6.06 µM) each time. Also, the MIC entry in the data set with Pseudomonas aeruginosa [4] and with Escherichia coli [10] was “inactive” in each case. Also, the outcome with Escherichia coli [6] and with Pseudomonas aeruginosa [13] was inactive. Also, the results for the zone of inhibition at 100 µg/mL in the data set with Bacillus subtilis [7], in the data set on Candida albicans [11] and with Staphylococcus aureus [12] were 13 mm, 10 mm and 13 mm, respectively.

`CCOC(=O)C1C(=O)C=C(c2ccc(OC)cc2OC)CC1c1cccc([N+](=O)[O-])c1` (stereo not given): the half-inhibitory concentration (IC50) worked out at 95.43 µg/mL (≈ 224 µM) in data set [1], 1006.67 µg/mL (≈ 2370 µM) in data set [2] and 195.65 µg/mL (≈ 460 µM) in [8]. In addition, the MIC result in the data set with Candida albicans [3], with Pseudomonas aeruginosa [4], in the data set on Bacillus subtilis [5], with Staphylococcus aureus [9] and in the data set on Escherichia coli [10] was “inactive” throughout. For the same compound, the outcome in the data set with Escherichia coli [6], in the data set on Bacillus subtilis [7], in the data set on Candida albicans [11], with Staphylococcus aureus [12] and in the data set on Pseudomonas aeruginosa [13] was inactive.

With `COc1ccc(C2=CC3=NOC(=O)C3C(c3cccc([N+](=O)[O-])c3)C2)cc1` (stereo not given), the half-inhibitory concentration (IC50) in data set [1] is 118.69 µg/mL (≈ 326 µM); in data set [2] it was 704.31 µg/mL (≈ 1930 µM); in [8], 258.75 µg/mL (≈ 710 µM). The MIC result in the data set with Candida albicans [3], with Pseudomonas aeruginosa [4], with Staphylococcus aureus [9] and in the data set with Escherichia coli [10] was “inactive” throughout. The compound further gave an MIC with Bacillus subtilis [5] of 2.5 µg/mL (≈ 6.86 µM). Besides, the outcome with Escherichia coli [6], in the data set with Candida albicans [11], with Staphylococcus aureus [12] and in the data set on Pseudomonas aeruginosa [13] was inactive. The zone of inhibition at 100 µg/mL in the data set on Bacillus subtilis [7] worked out at 12 mm.

For the compound `O=C1NN=C2C=C(c3ccc(O)cc3)CC(c3cccc([N+](=O)[O-])c3)C12` (stereo not given), the figures for the 50% inhibitory concentration (IC50) in data set [1], in [2] and in data set [8] were 30.23 µg/mL (≈ 86.5 µM), 80.91 µg/mL (≈ 232 µM) and 55.88 µg/mL (≈ 160 µM), respectively. For the same compound, the MIC against Candida albicans [3] and in the data set on Staphylococcus aureus [9] was 2.5 µg/mL (≈ 7.16 µM) in each case. In addition, the MIC result in the data set with Pseudomonas aeruginosa [4], in the data set on Bacillus subtilis [5] and in the data set with Escherichia coli [10] was “inactive” throughout. Also, the result with Escherichia coli [6], in the data set on Bacillus subtilis [7] and in the data set on Pseudomonas aeruginosa [13] was inactive. Moreover, the zone of inhibition at 100 µg/mL with Candida albicans [11] and with Staphylococcus aureus [12] was 11 mm throughout. In addition, the “inhibition (INH)” value in [14] is above 40%.

`CCOC(=O)C1C(=O)C=C(c2ccc(OC)cc2)CC1c1cccc([N+](=O)[O-])c1` (stereo not given): the IC50 came out at 98.53 µg/mL (≈ 249 µM) in data set [1], 1028 µg/mL (≈ 2600 µM) in [2] and 196.5 µg/mL (≈ 497 µM) in [8]. Moreover, the MIC result in the data set on Candida albicans [3], in the data set with Pseudomonas aeruginosa [4], in the data set on Bacillus subtilis [5], in the data set on Staphylococcus aureus [9] and with Escherichia coli [10] was “inactive” each time. For the same compound, the result in the data set with Escherichia coli [6], with Bacillus subtilis [7], in the data set on Candida albicans [11], in the data set with Staphylococcus aureus [12] and in the data set on Pseudomonas aeruginosa [13] was inactive.

For the compound `O=C1NN=C2C=C(c3ccccc3)CC(c3cccc([N+](=O)[O-])c3)C12` (stereo not given), the IC50 in [1] is 59.5 µg/mL (≈ 178 µM); in data set [2], 93.04 µg/mL (≈ 279 µM); in [8], 98.53 µg/mL (≈ 296 µM). The MIC entry in the data set on Candida albicans [3], with Pseudomonas aeruginosa [4] and in the data set with Escherichia coli [10] was “inactive” each time. In addition, the MIC in the data set on Bacillus subtilis [5] and in the data set with Staphylococcus aureus [9] was 2.5 µg/mL (≈ 7.5 µM) in each case. Moreover, the outcome with Escherichia coli [6], in the data set with Candida albicans [11] and in the data set with Pseudomonas aeruginosa [13] was inactive. Besides, the zone of inhibition at 100 µg/mL is 13 mm with Bacillus subtilis [7] and 12 mm in the data set with Staphylococcus aureus [12].

In the case of `O=C1ON=C2C=C(c3ccc(Br)cc3)CC(c3cccc([N+](=O)[O-])c3)C12` (stereo not given), the IC50 came to 218.75 µg/mL (≈ 529 µM) in data set [1], 816.48 µg/mL (≈ 1980 µM) in data set [2] and 305.01 µg/mL (≈ 738 µM) in data set [8]. Further, 2.5 µg/mL (≈ 6.05 µM) was the least that counted as inhibitory in the data set with Candida albicans [3] (MIC). The MIC result with Pseudomonas aeruginosa [4], in the data set on Bacillus subtilis [5], in the data set with Staphylococcus aureus [9] and with Escherichia coli [10] was “inactive” each time. In addition, the result with Escherichia coli [6], with Bacillus subtilis [7], with Staphylococcus aureus [12] and in the data set with Pseudomonas aeruginosa [13] was inactive. Also, the zone of inhibition at 100 µg/mL in the data set with Candida albicans [11] turned out to be 9 mm.
